# Experiments:
# [1] = Clearance in rat at 1 mg/kg, iv or 2 mg/kg, po; assay type: ADME, organism-based; conditions: in vivo
# In short: (§1)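 Rats received the inhibitor at 1 mg/kg iv and 2 mg/kg po. Values reported are clearance (mL/min/kg), half-life (h), oral AUC normalized to dose (μM h kg mg⁻¹) and oral bioavailability F (%).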
# Dipeptidyl peptidase 9 = Dipeptidyl peptidase 9 (Homo sapiens, UniProt Q86TI2); experiment: Inhibition of DPP9 activity
# [2] = Oral bioavailability in rat at 2 mg/kg; assay type: ADME, organism-based; conditions: in vivo; in short: as §1
# [3] = Half life in rat at 1 mg/kg, iv or 2 mg/kg, po; assay type: ADME, organism-based; conditions: in vivo; in short: as §1
# Dipeptidyl peptidase 8 = Dipeptidyl peptidase 8 (Homo sapiens, UniProt Q6V1X1); experiment: Inhibition of DPP8 activity
# Sequence of Dipeptidyl peptidase 8 (Q6V1X1 whole entry): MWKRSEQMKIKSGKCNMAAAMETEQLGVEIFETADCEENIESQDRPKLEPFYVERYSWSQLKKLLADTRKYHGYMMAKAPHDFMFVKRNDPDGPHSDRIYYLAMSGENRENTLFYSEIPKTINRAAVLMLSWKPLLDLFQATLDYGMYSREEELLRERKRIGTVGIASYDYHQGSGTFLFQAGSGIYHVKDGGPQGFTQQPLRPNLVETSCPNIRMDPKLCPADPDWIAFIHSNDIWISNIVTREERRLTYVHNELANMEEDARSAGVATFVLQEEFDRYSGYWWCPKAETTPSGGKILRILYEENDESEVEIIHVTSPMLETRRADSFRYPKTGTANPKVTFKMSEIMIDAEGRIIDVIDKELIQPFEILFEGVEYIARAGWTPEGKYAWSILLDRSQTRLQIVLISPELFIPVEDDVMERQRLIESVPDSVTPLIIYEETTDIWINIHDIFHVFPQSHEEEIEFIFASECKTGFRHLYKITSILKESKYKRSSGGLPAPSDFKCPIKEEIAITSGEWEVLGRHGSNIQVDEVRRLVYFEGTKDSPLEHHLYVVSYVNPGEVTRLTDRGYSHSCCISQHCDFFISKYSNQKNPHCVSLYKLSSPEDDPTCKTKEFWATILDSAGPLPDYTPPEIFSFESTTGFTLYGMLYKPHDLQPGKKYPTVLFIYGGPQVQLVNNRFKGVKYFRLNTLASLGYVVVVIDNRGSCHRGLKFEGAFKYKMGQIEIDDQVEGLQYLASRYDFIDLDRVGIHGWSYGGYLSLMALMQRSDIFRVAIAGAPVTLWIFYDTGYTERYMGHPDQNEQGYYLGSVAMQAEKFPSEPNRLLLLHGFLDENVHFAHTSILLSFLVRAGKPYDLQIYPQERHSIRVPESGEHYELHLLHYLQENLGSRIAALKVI
# Sequence of Dipeptidyl peptidase 9 (Q86TI2 whole entry): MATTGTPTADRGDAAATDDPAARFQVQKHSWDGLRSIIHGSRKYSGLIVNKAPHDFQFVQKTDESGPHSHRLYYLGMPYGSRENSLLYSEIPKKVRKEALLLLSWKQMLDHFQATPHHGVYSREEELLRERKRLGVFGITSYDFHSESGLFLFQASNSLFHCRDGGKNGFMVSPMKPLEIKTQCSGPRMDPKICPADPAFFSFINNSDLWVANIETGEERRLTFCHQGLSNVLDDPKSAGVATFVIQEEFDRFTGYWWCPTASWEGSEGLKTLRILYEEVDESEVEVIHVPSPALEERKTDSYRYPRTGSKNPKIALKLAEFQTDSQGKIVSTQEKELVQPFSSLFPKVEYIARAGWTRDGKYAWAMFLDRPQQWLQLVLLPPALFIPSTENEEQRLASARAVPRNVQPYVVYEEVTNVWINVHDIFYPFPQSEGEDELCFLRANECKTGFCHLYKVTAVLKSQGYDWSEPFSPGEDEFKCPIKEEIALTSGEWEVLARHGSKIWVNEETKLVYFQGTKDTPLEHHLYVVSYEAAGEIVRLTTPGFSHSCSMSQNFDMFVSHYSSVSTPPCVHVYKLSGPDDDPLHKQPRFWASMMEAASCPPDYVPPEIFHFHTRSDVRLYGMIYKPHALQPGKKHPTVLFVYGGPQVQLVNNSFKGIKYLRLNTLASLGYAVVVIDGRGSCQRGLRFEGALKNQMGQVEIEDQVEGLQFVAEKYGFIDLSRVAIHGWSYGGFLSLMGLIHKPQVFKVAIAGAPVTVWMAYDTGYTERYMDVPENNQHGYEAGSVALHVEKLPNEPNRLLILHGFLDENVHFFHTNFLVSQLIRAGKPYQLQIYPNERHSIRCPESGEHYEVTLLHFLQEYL
clearance [1] [mL/min/kg],IC50 (Dipeptidyl peptidase 9) [µM],bioavailability [2] [%],half-life [3] [min],IC50 (Dipeptidyl peptidase 8) [µM],Compound
–,> 100,–,–,–,N[C@@H](CC(=O)N1CCn2c(nnc2C(F)(F)F)C1)Cc1ccccc1F
–,> 100,–,–,> 100,N[C@@H](CC(=O)N1CCn2c(CO)nnc2C1)Cc1cc(F)ccc1F
70,> 100,2,–,–,CCc1nnc2n1CCN(C(=O)C[C@H](N)Cc1cc(F)c(F)cc1F)C2
–,> 100,–,–,> 100,N[C@@H](CC(=O)N1CCn2c(nnc2C(F)(F)F)C1)Cc1cccc(Cl)c1
66,> 100,39,78,–,N[C@@H](CC(=O)N1CCn2c(nnc2C(F)F)C1)Cc1cc(F)c(F)cc1F
–,> 100,–,–,–,N[C@@H](CC(=O)N1CCn2c(nnc2C(F)(F)F)C1)Cc1ccc(F)cc1F
–,> 100,–,–,> 100,N[C@@H](CC(=O)N1CCn2c(nnc2C(F)(F)F)C1)Cc1c(F)c(F)c(F)c(F)c1F
98,–,36,156,–,N[C@@H](CC(=O)N1CCn2c(nnc2C(F)(F)F)C1)Cc1ccc(Cl)cc1Cl
–,> 100,–,–,> 100,N[C@@H](CC(=O)N1CCn2c(nnc2C(F)(F)F)C1)Cc1cc(Cl)ccc1Cl
58,> 100,54,126,–,N[C@@H](CC(=O)N1CCn2c(nnc2C(F)(F)F)C1)Cc1cc(F)c(Cl)cc1F

# The remaining lines, values behind:
Compound,clearance [1] [mL/min/kg],IC50 (Dipeptidyl peptidase 9) [µM],bioavailability [2] [%],half-life [3] [min],IC50 (Dipeptidyl peptidase 8) [µM]
N[C@@H](CC(=O)N1CCn2c(nnc2C2CC2)C1)Cc1cc(F)c(F)cc1F,68,> 100,3,108,–
N[C@@H](CC(=O)N1CCn2c(nnc2C(F)(F)F)C1)Cc1ccc(F)cc1,–,> 100,–,–,–
N[C@@H](CC(=O)N1CCn2c(nnc2C(F)(F)F)C1)Cc1ccc(C(F)(F)F)cc1,–,> 100,–,–,> 100
N[C@@H](CC(=O)N1CCn2c(nnc2-c2ccncc2)C1)Cc1cc(F)ccc1F,–,84,–,–,–
N[C@@H](CC(=O)N1CCn2c(nnc2C(F)(F)F)C1)Cc1cc(F)cc(F)c1F,–,> 100,–,–,> 100
N[C@@H](CC(=O)N1CCn2c(nnc2-c2ccc(F)cc2F)C1)Cc1cc(F)ccc1F,–,58,–,–,–
N[C@@H](CC(=O)N1CCn2c(nnc2C(F)(F)F)C1)Cc1ccc(Cl)c(Cl)c1,–,> 100,–,–,> 100
N[C@@H](CC(=O)N1CCn2c(nnc2C(F)(F)F)C1)Cc1cccc(C(F)(F)F)c1,–,> 100,–,–,> 100
N[C@@H](CC(=O)N1CCn2c(nnc2C(F)(F)F)C1)Cc1cc(Cl)ccc1F,99,–,43,102,> 100
N[C@@H](CC(=O)N1CCn2c(nnc2C(F)(F)F)C1)Cc1cc(F)c(F)cc1F [SITAGLIPTIN],60,–,76,–,–
N[C@@H](CC(=O)N1CCn2c(nnc2-c2ccc(F)cc2)C1)Cc1cc(F)ccc1F,–,> 100,–,–,–
CCOC(=O)c1nnc2n1CCN(C(=O)C[C@H](N)Cc1cc(F)c(F)cc1F)C2,–,–,–,–,22
N[C@@H](CC(=O)N1CCn2c(nnc2C(F)(F)F)C1)Cc1cccc(F)c1,–,> 100,–,–,> 100
N[C@@H](CC(=O)N1CCn2c(nnc2C(F)(F)F)C1)Cc1c(F)cc(F)cc1F,–,> 100,–,–,> 100
N[C@@H](CC(=O)N1CCn2c(nnc2C(F)(F)F)C1)Cc1cc(F)c(F)cc1Cl,78,> 100,47,102,> 100
CC(C)(C)NC(=O)c1nnc2n1CCN(C(=O)C[C@H](N)Cc1cc(F)c(F)cc1F)C2,–,> 100,–,–,–
CCOC(=O)c1nnc2n1CCN(C(=O)C[C@H](N)Cc1cc(F)ccc1F)C2,–,78,–,–,–
N[C@@H](CC(=O)N1CCn2c(nnc2C(F)(F)F)C1)Cc1ccccc1Cl,–,> 100,–,–,> 100
N[C@@H](CC(=O)N1CCn2c(nnc2C(F)(F)F)C1)Cc1c(F)ccc(F)c1F,–,> 100,–,–,> 100
N[C@@H](CC(=O)N1CCn2c(nnc2C(F)(F)F)C1)Cc1ccccc1C(F)(F)F,–,> 100,–,–,> 100

# — ChEMBL document CHEMBL1148001 (Bioorg Med Chem Lett, 2007)
